biological target: Serine/threonine-protein phosphatase PP1-gamma catalytic subunit (Homo sapiens, UniProt P36873); test: Inhibition of PP1gamma by firefly bioluminescence assay
Method in brief: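 Recombinant PP1c (E. coli-expressed), concentration set by titration, diluted to 40 nM in Tris–HCl (pH 8.43) with 0.15% BSA and 4.0 mM DTT (DTT omitted for disulfide-containing probes). Inhibitor diacid (0–40 µM stock dilutions; 0–10 µM in assay) premixed with enzyme. Luciferin phosphate (40 µM, 5 µL) is added. After 6 min, released luciferin is read on an immobilized-luciferase column with photon counting, in triplicate. Ki is fitted with a tight-binding model.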

Chain of Serine/threonine-protein phosphatase PP1-gamma catalytic subunit (P36873 whole entry): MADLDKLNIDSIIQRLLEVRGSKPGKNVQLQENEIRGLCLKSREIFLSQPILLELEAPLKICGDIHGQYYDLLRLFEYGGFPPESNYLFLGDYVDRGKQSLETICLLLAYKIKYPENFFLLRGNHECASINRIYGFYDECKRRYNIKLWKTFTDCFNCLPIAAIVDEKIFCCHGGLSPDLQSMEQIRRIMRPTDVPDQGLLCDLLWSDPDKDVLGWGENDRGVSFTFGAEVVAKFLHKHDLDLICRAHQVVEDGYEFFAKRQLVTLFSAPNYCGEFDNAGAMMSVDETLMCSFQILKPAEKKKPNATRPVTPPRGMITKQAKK

Ki [nM] | SMILES
32.5 | CO[C@@H]([C@H](O)CC(=O)[C@@H](C)[C@@H](O)CC[C@@H](C)[C@@H]1O[C@]2(CC[C@@H](C)[C@H](CC[C@H](C)/C(C)=N\OCC(=O)Nc3cccc(C(=O)c4ccccc4)c3)O2)CC[C@@H]1C)[C@H](OC(=O)C[C@@H](O)/C(C(=O)O)=C(\C)C(=O)O)C(C)C
17.3 | CO[C@@H]([C@H](O)CC(=O)[C@@H](C)[C@@H](O)CC[C@@H](C)[C@@H]1O[C@]2(CC[C@@H](C)[C@H](CC[C@H](C)/C(C)=N/OCC(=O)NCCNC(=O)c3ccc(F)c(N=[N+]=[N-])c3)O2)CC[C@@H]1C)[C@H](OC(=O)C[C@@H](O)/C(C(=O)O)=C(\C)C(=O)O)C(C)C
3.4 | CO[C@@H]([C@H](O)CC(=O)[C@@H](C)[C@@H](O)CC[C@@H](C)[C@@H]1O[C@]2(CC[C@@H](C)[C@H](CC[C@H](C)/C(C)=N/OCC(=O)NCCCNC(=O)c3ccc(F)c(N=[N+]=[N-])c3)O2)CC[C@@H]1C)[C@H](OC(=O)C[C@@H](O)/C(C(=O)O)=C(\C)C(=O)O)C(C)C
23.9 | CO[C@@H]([C@H](O)CC(=O)[C@@H](C)[C@@H](O)CC[C@@H](C)[C@@H]1O[C@]2(CC[C@@H](C)[C@H](CC[C@H](C)/C(C)=N\OCC(=O)NCCSSCCNC(=O)c3ccc(F)c(N=[N+]=[N-])c3)O2)CC[C@@H]1C)[C@H](OC(=O)C[C@@H](O)/C(C(=O)O)=C(\C)C(=O)O)C(C)C
8 | CO[C@@H]([C@H](O)CC(=O)[C@@H](C)[C@@H](O)CC[C@@H](C)[C@@H]1O[C@]2(CC[C@@H](C)[C@H](CC[C@H](C)/C(C)=N/OCC(=O)Nc3cccc(C(=O)c4ccccc4)c3)O2)CC[C@@H]1C)[C@H](OC(=O)C[C@@H](O)/C(C(=O)O)=C(\C)C(=O)O)C(C)C
49.7 | COc1cc(C2(C(F)(F)F)N=N2)ccc1C(=O)NCCNC(=O)CO/N=C(/C)[C@@H](C)CC[C@@H]1O[C@@]2(CC[C@H]1C)CC[C@H](C)[C@H]([C@H](C)CC[C@H](O)[C@H](C)C(=O)C[C@@H](O)[C@H](OC)[C@H](OC(=O)C[C@@H](O)/C(C(=O)O)=C(\C)C(=O)O)C(C)C)O2
19.6 | CO[C@@H]([C@H](O)CC(=O)[C@@H](C)[C@@H](O)CC[C@@H](C)[C@@H]1O[C@]2(CC[C@@H](C)[C@H](CC[C@H](C)/C(C)=N/OCC(=O)NCCSSCCNC(=O)c3ccc(F)c(N=[N+]=[N-])c3)O2)CC[C@@H]1C)[C@H](OC(=O)C[C@@H](O)/C(C(=O)O)=C(\C)C(=O)O)C(C)C
213 | COc1cc(C2(C(F)(F)F)N=N2)ccc1C(=O)NCCNC(=O)CO/N=C(\C)[C@@H](C)CC[C@@H]1O[C@@]2(CC[C@H]1C)CC[C@H](C)[C@H]([C@H](C)CC[C@H](O)[C@H](C)C(=O)C[C@@H](O)[C@H](OC)[C@H](OC(=O)C[C@@H](O)/C(C(=O)O)=C(\C)C(=O)O)C(C)C)O2
8.4 | CO[C@@H]([C@H](O)CC(=O)[C@@H](C)[C@@H](O)CC[C@@H](C)[C@@H]1O[C@]2(CC[C@@H](C)[C@H](CC[C@H](C)/C(C)=N\OCC(=O)NCCNC(=O)c3ccc(F)c(N=[N+]=[N-])c3)O2)CC[C@@H]1C)[C@H](OC(=O)C[C@@H](O)/C(C(=O)O)=C(\C)C(=O)O)C(C)C

SMILES | Ki [nM]
CO[C@@H]([C@H](O)CC(=O)[C@@H](C)[C@@H](O)CC[C@@H](C)[C@@H]1O[C@]2(CC[C@@H](C)[C@H](CC[C@H](C)C(C)=O)O2)CC[C@@H]1C)[C@H](OC(=O)C[C@@H](O)/C(C(=O)O)=C(\C)C(=O)O)C(C)C [TAUTOMYCIN DIACID] | 4.5
